# Measured values: ChEMBL document CHEMBL1156450, “Naloxone acts as a potent analgesic in transgenic mouse models of sickle cell anemia” (Proc Natl Acad Sci U S A, 2007)
# Activity calls are given as the source filed them. No cut-off for these calls is given here.
# Assays:
# Mus musculus [1] = assay: Antinociceptive effect in intrathecally dosed C57BL/6J mouse after 10 mins by heat tail flick test; type: functional
# Outline: (§1)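 Male mice aged 10–12 weeks, housed on a 12-h light/dark cycle. Radiant heat was aimed at the dorsal tail and the latency to flick was recorded. Dosing volumes were 5 μl per mouse for i.c.v. and i.t. and 10 ml/kg for s.c. At least three groups of 8–10 mice per paradigm; each mouse was used once. ED50 with 95% confidence intervals came from a parallel line assay.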
# Mus musculus [2] = assay: Antinociceptive effect in icv dosed sickle cell anemic NY1DD transgenic mouse after 10 mins by heat tail flick test; type: functional; outline: as §1
# Mus musculus [3] = assay: Antinociceptive effect in […] dosed sickle cell anemic NY1DD transgenic mouse after 10 mins by heat tail flick test; type: functional
# Mus musculus [4] = assay: Antinociceptive effect in icv dosed C57BL/6J mouse after 10 mins by heat tail flick test; type: functional; outline: as §1
# Mus musculus [5] = assay: Antinociceptive effect in sc dosed C57BL/6J mouse after 60 mins by heat tail flick test; conditions: 1 h
# Mus musculus [6] = assay: Antinociceptive effect in sc dosed sickle cell anemic NY1DD transgenic mouse after 60 mins by heat tail flick test; type: functional; conditions: 1 h; outline: as §1
# Mus musculus [7] = species: Mus musculus; assay: Decrease in analgesic activity in CCL5 pretreated C57BL/6J mouse; type: functional, organism-based
# Outline: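 C57BL/6J mice were pretreated i.c.v. with murine RANTES (CCL5) at two doses 20 min before i.c.v. morphine, then tested by radiant heat tail-flick. The antagonist ED50 of RANTES was given with a 95% confidence interval. For reversal, 50 ng Met-RANTES per mouse was given 2 h before RANTES.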
# Mus musculus [8] = species: Mus musculus; assay: Down-regulation of CCR5 mRNA expression in C57BL/6J mouse; type: functional, organism-based
# Outline: (§2)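 C57BL/6J and NY1DD mice received 25 pmol per mouse of drug or 0.9% saline (5 μl). Brains were removed 10 min later, frozen in liquid N2 and used for RNA isolation and cDNA microarray hybridization (control RNA labeled with Cy3-dCTP; 42°C for 16 h).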
# Mus musculus [9] = assay: Reduction of analgesic activity in NY1DD transgenic mouse pretreated with Met-RANTES 2 hrs before drug administration; type: functional, organism-based
# Outline: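 NY1DD mice received Met-RANTES at 50 ng per mouse 2 h before the test drug. Analgesia was measured by radiant heat tail-flick.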
# [10] = target: T1, C-C chemokine receptor type 5 (Mus musculus, UniProt P51682); assay: Binding affinity to CCR5 in C57BL/6J mouse brain membrane; type: cell membranes
# Mus musculus [11] = assay: Antinociceptive effect in icv dosed sickle cell anemic hBERK1 transgenic mouse after 10 mins by heat tail flick test; type: functional; outline: as §1
# [12] = target: T1, C-C chemokine receptor type 5; assay: Binding affinity to CCR5 in NY1DD transgenic mouse brain membrane; type: tissue-based
# Outline: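 [3H]Naloxone saturation binding on pooled brains (cerebellum removed) from three mice. Tissue was homogenized in ice-cold Hepes pH 7.4, washed repeatedly with a 90-min ice step to deplete endogenous opiates, and used as a 2% suspension. Incubation was 90 min at room temperature; nonspecific binding was defined with 10 μM naloxone. Samples were filtered on PEI-soaked GF/C and counted by scintillation. Kd came from global fitting. Triplicates; 2–3 experiments, mean ± SEM.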
# Mus musculus [13] = species: Mus musculus; assay: Down-regulation of CCR5 mRNA expression in sickle cell anemic NY1DD transgenic mouse; type: functional, organism-based; outline: as §2
# Mus musculus [14] = assay: Antinociceptive effect in NY1DD transgenic mouse assessed as partial agonist response at 8 nmol, icv by heat tail flick test; type: functional
# Mus musculus [15] = species: Mus musculus; assay: Antinociceptive effect in NY1DD transgenic mouse assessed as partial agonist response at 2.5 nmol by heat tail flick test; type: functional
# Mus musculus [16] = assay: Antinociceptive effect in icv dosed NY1DD transgenic mouse after 1 hr by heat tail flick test; type: functional; outline: as §1
# Mus musculus [17] = assay: Antinociceptive effect in intrathecally dosed NY1DD transgenic mouse after 6 hrs by heat tail flick test; type: functional; outline: as §1
# T1 sequence (P51682 whole entry): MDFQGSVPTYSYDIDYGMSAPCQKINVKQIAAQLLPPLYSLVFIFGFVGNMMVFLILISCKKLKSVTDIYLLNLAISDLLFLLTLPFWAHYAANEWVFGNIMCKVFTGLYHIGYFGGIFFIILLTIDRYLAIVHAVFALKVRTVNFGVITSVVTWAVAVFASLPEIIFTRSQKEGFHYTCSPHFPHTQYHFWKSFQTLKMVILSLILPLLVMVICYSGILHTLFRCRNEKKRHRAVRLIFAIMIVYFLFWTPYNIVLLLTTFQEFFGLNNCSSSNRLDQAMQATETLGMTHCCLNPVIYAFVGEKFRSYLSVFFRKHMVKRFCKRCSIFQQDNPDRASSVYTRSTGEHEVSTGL
smiles,measurement,setting,value
CN1CC[C@]23c4c5ccc(O)c4O[C@H]2[C@@H](O)C=C[C@H]3[C@H]1C5 [MORPHINE],ED50,Mus musculus [1],0.088 nmol
same,ED50,Mus musculus [2],3.95 nmol
same,ED50,Mus musculus [3],0.085 nmol
same,ED50,Mus musculus [4],2.7 nmol
same,ED50,Mus musculus [5],6.47 µmol/kg
same,ED50,Mus musculus [6],2.36 µmol/kg
same,Activity,Mus musculus [7],Active
C=CCN1CC[C@]23c4c5ccc(O)c4O[C@H]2C(=O)CC[C@@]3(O)[C@H]1C5 [NALOXONE],Activity,Mus musculus [8],inactive
same,Activity,Mus musculus [9],Active
same,ED50,Mus musculus [2],0.014 nmol
same,ED50,Mus musculus [3],0.045 nmol
same,Kd,[10],20.8 nM
same,ED50,Mus musculus [11],0.03 nmol
same,Kd,[12],10.5 nM
same,ED50,Mus musculus [6],2.83 µmol/kg
same,Activity,Mus musculus [13],Active
O=C1CC[C@@]2(O)[C@H]3Cc4ccc(O)c5c4[C@@]2(CCN3CC2CC2)[C@H]1O5 [NALTREXONE],Activity,Mus musculus [14],33%
Oc1ccc2c3c1O[C@H]1c4[nH]c5ccccc5c4C[C@@]4(O)[C@@H](C2)N(CC2CC2)CC[C@]314 [NALTRINDOLE],Activity,Mus musculus [15],10%
Oc1ccc2c3c1O[C@H]1c4[nH]c5c(c4C[C@@]4(O)[C@@H](C2)N(CC2CC2)CC[C@]314)C[C@@]1(O)[C@H]2Cc3ccc(O)c4c3[C@@]1(CCN2CC1CC1)[C@H]5O4 [NORBINALTORPHIMINE],ED50,Mus musculus [16],1.55 nmol
same,ED50,Mus musculus [17],0.46 nmol
